{"source": "paper PMC11339345", "about": "(International Journal of Nanomedicine, 2024)", "key": {"[1]": {"assay": "Pharmacokinetics of DTX in mice after oral administration", "format": "in vivo", "details": "male, Kunming, mouse, plasma (systemic circulation), 20 mg/kg, oral 20 mg/kg DTX", "procedure,_shortened": "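Male SPF Kunming mice (22–24 g) were randomised by weight and given a single oral dose of 20 mg/kg. Free drug was prepared as a sonicated water dispersion and the nanoparticle powder was vortexed in water. Five mice were sampled per time point (0.125–12 h) under Zoletil anaesthesia. Portal and systemic heparin plasma were collected, and liver and lung were rinsed, weighed and homogenised in water. Samples were acetonitrile-precipitated and assayed by LC-MS/MS, with parameters from non-compartmental analysis.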"}, "[2]": {"details": "cited from earlier work"}, "[3]": {"details": "two hours of incubation in an alkaline solution (0.005 N NaOH, pH roughly 11.7) ref 39; cited from earlier work"}}}
{"smiles": "CC(=O)O[C@@]12CO[C@@H]1C[C@H](O)[C@@]1(C)C(=O)[C@H](O)C3=C(C)[C@@H](OC(=O)[C@H](O)[C@@H](NC(=O)OC(C)(C)C)c4ccccc4)C[C@@](O)([C@@H](OC(=O)c4ccccc4)[C@H]21)C3(C)C", "note": "[DTX, Docetaxel]", "values": [{"measurement": "Tmax", "setting": "[1]", "result": 30, "unit": "min"}, {"measurement": "Oral bioavailability", "setting": "[2]", "result": 7.39, "unit": "%"}, {"measurement": "Degradation", "setting": "[3]", "result": "about 25%"}]}
